Laboratory results as given in ChEMBL document CHEMBL1770123, “SPF32629A and SPF32629B: enantioselective synthesis, determination of absolute configuration, cytotoxicity and antibacterial evaluation” (Eur J Med Chem, 2011).
Values after ≈ are worked out from the molar mass of the structure shown. Active and inactive are the calls of the source. The calls are words filed in the database; no cut-off is given here.

Experiments:
[1] = molecular target: T1, Chymase (Homo sapiens, UniProt P23946); test: Inhibition of human chymase
T1 sequence (P23946 whole entry): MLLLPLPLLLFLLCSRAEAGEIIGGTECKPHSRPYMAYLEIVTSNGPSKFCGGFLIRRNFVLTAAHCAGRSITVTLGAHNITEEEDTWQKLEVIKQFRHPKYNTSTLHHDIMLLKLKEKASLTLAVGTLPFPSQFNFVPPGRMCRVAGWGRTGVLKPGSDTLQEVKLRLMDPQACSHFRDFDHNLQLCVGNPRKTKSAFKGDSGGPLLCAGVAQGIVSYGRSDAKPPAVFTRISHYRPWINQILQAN

[2] = Inhibition of human elastase
[3] = tested on: Escherichia coli; test: Antimicrobial activity against Escherichia coli at 500 ug/disc after 24 hrs by disc diffusion method; assay type: functional
[4] = tested on: Escherichia coli; test: Antimicrobial activity against Escherichia coli at 1000 ug/disc after 24 hrs by disc diffusion method; assay type: functional
[5] = tested on: Bacillus subtilis; test: Antimicrobial activity against Bacillus subtilis at 500 ug/disc after 24 hrs by disc diffusion method; assay type: functional
[6] = tested on: Bacillus subtilis; test: Antimicrobial activity against Bacillus subtilis at 1000 ug/disc after 24 hrs by disc diffusion method; assay type: functional
[7] = tested on: Staphylococcus epidermidis; test: Antimicrobial activity against Staphylococcus epidermidis at 500 ug/disc after 24 hrs by disc diffusion method; assay type: functional
[8] = tested on: Staphylococcus epidermidis; test: Antimicrobial activity against Staphylococcus epidermidis at 1000 ug/disc after 24 hrs by disc diffusion method; assay type: functional; details: read-out: DIZ
[9] = tested on: Klebsiella pneumoniae; test: Antimicrobial activity against Klebsiella pneumoniae at 500 ug/disc after 24 hrs by disc diffusion method; assay type: functional
[10] = tested on: Klebsiella pneumoniae; test: Antimicrobial activity against Klebsiella pneumoniae at 1000 ug/disc after 24 hrs by disc diffusion method; assay type: functional
[11] = tested on: Listeria monocytogenes; test: Antimicrobial activity against Listeria monocytogenes at 500 ug/disc after 24 hrs by disc diffusion method; assay type: functional
[12] = tested on: Listeria monocytogenes; test: Antimicrobial activity against Listeria monocytogenes at 1000 ug/disc after 24 hrs by disc diffusion method; assay type: functional
[13] = tested on: Salmonella typhimurium; test: Antimicrobial activity against Salmonella Typhimurium at 500 ug/disc after 24 hrs by disc diffusion method; assay type: functional, Salmonella enterica subsp. enterica serovar Typhimurium; details: Salmonella enterica, read-out: DIZ
[14] = tested on: Salmonella typhimurium; test: Antimicrobial activity against Salmonella Typhimurium at 1000 ug/disc after 24 hrs by disc diffusion method; assay type: functional, Salmonella enterica subsp. enterica serovar Typhimurium; details: Salmonella enterica, read-out: DIZ
[15] = tested on: Staphylococcus aureus; test: Antimicrobial activity against Staphylococcus aureus at 500 ug/disc after 24 hrs by disc diffusion method; assay type: functional
How it was run: (§1)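 Disc diffusion on 2.4% Mueller-Hinton agar inoculated with the strain. Paper discs 6 mm across were loaded with test compound and placed on the agar. Plates were incubated at 37 °C for 24 h. Read-out was the diameter of the inhibition zone in mm.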

[16] = tested on: Staphylococcus aureus; test: Antimicrobial activity against Staphylococcus aureus at 1000 ug/disc after 24 hrs by disc diffusion method; assay type: functional
[17] = tested on: Staphylococcus aureus; test: Antimicrobial activity against methicillin-resistant Staphylococcus aureus strain 1 TB3G at 500 ug/disc after 24 hrs by disc diffusion method; assay type: functional; how it was run: as §1
[18] = tested on: Staphylococcus aureus; test: Antimicrobial activity against methicillin-resistant Staphylococcus aureus strain 1 TB3G at 1000 ug/disc after 24 hrs by disc diffusion method; assay type: functional; how it was run: as §1
[19] = tested on: Staphylococcus aureus; test: Antimicrobial activity against methicillin-resistant Staphylococcus aureus strain 2 TB4G at 500 ug/disc after 24 hrs by disc diffusion method; assay type: functional; how it was run: as §1
[20] = tested on: Staphylococcus aureus; test: Antimicrobial activity against methicillin-resistant Staphylococcus aureus strain 2 TB4G at 1000 ug/disc after 24 hrs by disc diffusion method; assay type: functional; how it was run: as §1
[21] = tested on: Staphylococcus aureus; test: Antimicrobial activity against methicillin-resistant Staphylococcus aureus strain 4 TB5G at 500 ug/disc after 24 hrs by disc diffusion method; assay type: functional; how it was run: as §1
[22] = tested on: Staphylococcus aureus; test: Antimicrobial activity against methicillin-resistant Staphylococcus aureus strain 4 TB5G at 1000 ug/disc after 24 hrs by disc diffusion method; assay type: functional; how it was run: as §1
[23] = tested on: A549; test: Cytotoxicity against human A549 cells assessed as cell death at 1 ug after 48 hrs by MTT assay; assay type: functional
How it was run: (§2)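 A549 cells were grown in DMEM with 2 mmol L-glutamine, 10% FBS, penicillin (50 IU/mL) and streptomycin, at 37 °C and 5% CO2. 1×10^4 cells/well were plated and treated 24 h later with compound diluted in medium for 48 h. Controls were DMSO-matched and untreated wells. MTT 0.4 mg/mL in PBS was added for 4 h in the dark, then DMSO for 4 h. A540 was read and reported as % live cells relative to untreated.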

[24] = tested on: A549; test: Cytotoxicity against human A549 cells assessed as cell death at 2 ug after 48 hrs by MTT assay; assay type: functional; how it was run: as §2
[25] = tested on: A549; test: Cytotoxicity against human A549 cells assessed as cell death at 5 ug after 48 hrs by MTT assay; assay type: functional; how it was run: as §2
[26] = tested on: A549; test: Cytotoxicity against human A549 cells assessed as cell death at 10 ug after 48 hrs by MTT assay; assay type: functional; how it was run: as §2
[27] = tested on: A549; test: Cytotoxicity against human A549 cells assessed as cell death at 25 ug after 48 hrs by MTT assay; assay type: functional; how it was run: as §2
[28] = tested on: A549; test: Cytotoxicity against human A549 cells after 48 hrs by MTT assay; assay type: functional, cell-based; details: A549, 48 h
How it was run: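 A549 cells were kept in DMEM with 2 mM L-glutamine, 10% FBS, penicillin 50 IU/mL and streptomycin at 37 °C under 5% CO2. 1×10^4 cells per well were treated 24 h after seeding with compounds diluted in medium for 48 h. MTT (0.4 mg/mL in PBS) was added for 4 h in the dark, formazan was dissolved in DMSO for 4 h and absorbance read at 540 nm. Viability was expressed as % of untreated cells, and IC50 was derived.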

[29] = tested on: Escherichia coli; test: Antimicrobial activity against Escherichia coli after 24 hrs by microdilution method; assay type: functional
How it was run: (§3)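 Growth was judged by turbidity, and the MIC was taken as the minimum concentration giving the lowest growth. Amikacin served as reference.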

[30] = tested on: Bacillus subtilis; test: Antimicrobial activity against Bacillus subtilis after 24 hrs by microdilution method; assay type: functional; how it was run: as §3
[31] = tested on: Staphylococcus epidermidis; test: Antimicrobial activity against Staphylococcus epidermidis after 24 hrs by microdilution method; assay type: functional; how it was run: as §3
[32] = tested on: Klebsiella pneumoniae; test: Antimicrobial activity against Klebsiella pneumoniae after 24 hrs by microdilution method; assay type: functional; how it was run: as §3
[33] = tested on: Listeria monocytogenes; test: Antimicrobial activity against Listeria monocytogenes after 24 hrs by microdilution method; assay type: functional; how it was run: as §3
[34] = tested on: Salmonella typhimurium; test: Antimicrobial activity against Salmonella Typhimurium after 24 hrs by microdilution method; assay type: functional, Salmonella enterica subsp. enterica serovar Typhimurium; details: Salmonella enterica; how it was run: as §3
[35] = tested on: Staphylococcus aureus; test: Antimicrobial activity against Staphylococcus aureus after 24 hrs by microdilution method; assay type: functional; how it was run: as §3
[36] = tested on: Staphylococcus aureus; test: Antimicrobial activity against methicillin-resistant Staphylococcus aureus strain 1 TB3G after 24 hrs by microdilution method; assay type: functional
How it was run: (§4)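 Growth was judged by turbidity. The MIC was taken as the lowest concentration giving the lowest growth.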

[37] = tested on: Staphylococcus aureus; test: Antimicrobial activity against methicillin-resistant Staphylococcus aureus strain 2 TB4G after 24 hrs by microdilution method; assay type: functional; how it was run: as §4
[38] = tested on: Staphylococcus aureus; test: Antimicrobial activity against methicillin-resistant Staphylococcus aureus strain 4 TB5G after 24 hrs by microdilution method; assay type: functional; how it was run: as §4

For `CC(C)CC(=O)OC(c1ccccc1)c1cc(O)cc(=O)[nH]1` (racemic), the IC50 [1] was 830 nM, the IC50 [2] was 4.9 µg/mL (≈ 16.3 µM) and the “diameter of the inhibition zone (DIZ)” value [3] was “inactive”. The “diameter of the inhibition zone (DIZ)” value [4] was “inactive”, the “diameter of the inhibition zone (DIZ)” value [5] was “inactive” and the “diameter of the inhibition zone (DIZ)” value [6] was “inactive”. The “diameter of the inhibition zone (DIZ)” value [7] was “inactive”, the zone of inhibition at 1000 µg/disc [8] was 9 mm and the “diameter of the inhibition zone (DIZ)” value [9] was “inactive”. For the same compound, the “diameter of the inhibition zone (DIZ)” value [10] was “inactive”, the “diameter of the inhibition zone (DIZ)” value [11] was “inactive” and the “diameter of the inhibition zone (DIZ)” value [12] was “inactive”. For the same compound, the zone of inhibition at 500 µg/disc [13] was 7 mm, the zone of inhibition at 1000 µg/disc [14] was 13 mm and the “diameter of the inhibition zone (DIZ)” value [15] was “inactive”. For the same compound, the “diameter of the inhibition zone (DIZ)” value [16] was “inactive”, the “diameter of the inhibition zone (DIZ)” value [17] was “inactive” and the “diameter of the inhibition zone (DIZ)” value [18] was “inactive”. For the same compound, the “diameter of the inhibition zone (DIZ)” value [19] was “inactive”, the “diameter of the inhibition zone (DIZ)” value [20] was “inactive” and the “diameter of the inhibition zone (DIZ)” value [21] was “inactive”. The “diameter of the inhibition zone (DIZ)” value [22] was “inactive”, the Activity [23] was 8.22% and the Activity [24] was 25.54%. The Activity [25] was 37.22%, the Activity [26] was 50.21% and the Activity [27] was 74.02%. For the same compound, the IC50 [28] was 28 µM.

Compound `CC(C)CC(=O)OC(c1ccccc1)c1cc(O)c(C(=O)O)c(=O)[nH]1` (racemic) has an IC50 [1] of 1220 nM, an IC50 [2] of 4.5 µg/mL (≈ 13 µM) and a zone of inhibition at 500 µg/disc ([3]; read-out: DIZ) of 8 mm. For the same compound, the zone of inhibition at 1000 µg/disc ([4]; read-out: DIZ) was 15 mm, the zone of inhibition at 500 µg/disc ([5]; read-out: DIZ) was 7 mm and the zone of inhibition at 1000 µg/disc ([6]; read-out: DIZ) was 13 mm. It also gave a zone of inhibition at 500 µg/disc ([7]; read-out: DIZ) of 8 mm, a zone of inhibition at 1000 µg/disc [8] of 17 mm and a zone of inhibition at 500 µg/disc ([9]; read-out: DIZ) of 12 mm. For the same compound, the zone of inhibition at 1000 µg/disc ([10]; read-out: DIZ) was 21 mm, the zone of inhibition at 500 µg/disc ([11]; read-out: DIZ) was 11 mm and the zone of inhibition at 1000 µg/disc ([12]; read-out: DIZ) was 20 mm. It also gave a zone of inhibition at 500 µg/disc [13] of 9 mm, a zone of inhibition at 1000 µg/disc [14] of 20 mm and a zone of inhibition at 500 µg/disc ([15]; read-out: DIZ) of 7 mm. It also gave a zone of inhibition at 1000 µg/disc ([16]; read-out: DIZ) of 15 mm, a zone of inhibition at 500 µg/disc ([17]; read-out: DIZ) of 5 mm and a zone of inhibition at 1000 µg/disc ([18]; read-out: DIZ) of 10 mm. The zone of inhibition at 500 µg/disc ([19]; read-out: DIZ) was 7 mm, the zone of inhibition at 1000 µg/disc ([20]; read-out: DIZ) was 12 mm and the zone of inhibition at 500 µg/disc ([21]; read-out: DIZ) was 6 mm. For the same compound, the zone of inhibition at 1000 µg/disc ([22]; read-out: DIZ) was 12 mm, the MIC [29] was 50 µg/mL (≈ 145 µM) and the MIC [30] was 25 µg/mL (≈ 72.4 µM). It also gave an MIC [31] greater than 100 µg/mL, an MIC [32] of 50 µg/mL (≈ 145 µM) and an MIC [33] of 50 µg/mL (≈ 145 µM). The MIC [34] was greater than 100 µg/mL, the MIC [35] was greater than 100 µg/mL and the MIC [36] was greater than 100 µg/mL. The MIC [37] was greater than 100 µg/mL, the MIC [38] was greater than 100 µg/mL and the Activity [23] was 7.07%. For the same compound, the Activity [24] was 21.53%, the Activity [25] was 44% and the Activity [26] was 71.07%. The Activity [27] was 81.53% and the IC50 [28] was 11 µM.
